Measured values: ChEMBL document CHEMBL1132142, “Extension of the polyanionic cosalane pharmacophore as a strategy for increasing anti-HIV potency” (J Med Chem, 1999)
Values belong to the molecule of their own block, whether it stands above or below them.

What was measured:
[1] = system: CEM-SS; experiment: The compound was evaluated for cytotoxicity in CEM-SS cells; assay type: functional, Homo sapiens
Summary of the method: (§1)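 Uninfected cells (CEM-SS or MT-4, per line) were incubated with the drug in a microtiter XTT assay. Viability was expressed as percent of the uninfected drug-free control. CC50 is the concentration causing 50% cell death. Triplicates were run per plate on two sister plates, and the two plate values were averaged.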

[2] = system: CEM-SS; experiment: The compound was evaluated for inhibition of cytopathic effect of HIV-1 RF in CEM-SS cells; assay type: functional, cell-based, Homo sapiens
Summary of the method: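 XTT-based microtiter cytoprotection assay measuring protection from HIV-1-induced cytopathic effect, read as percent of the uninfected drug-free control. EC50 is the concentration giving 50% protection in infected cultures. Results were confirmed by cell-free supernatant reverse transcriptase and p24 levels. Each plate was run in triplicate, and the EC50 values from two sister plates were averaged.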

[3] = system: MT4; experiment: The compound was evaluated for cytotoxicity in MT-4 cells; assay type: functional, Homo sapiens; summary of the method: as §1
[4] = system: MT4; experiment: The compound was evaluated for inhibition of cytopathic effect of HIV-1 IIIB in MT-4 cells; assay type: functional, cell-based, Homo sapiens
[5] = system: MT4; experiment: The compound was evaluated for inhibition of cytopathic effect of HIV-2ROD in MT-4 cells; assay type: functional, cell-based, Homo sapiens
[6] = system: CEM-SS; experiment: The compound was evaluated for uM; assay type: functional, cell-based, Homo sapiens
[7] = target: T-cell surface glycoprotein CD4 (Homo sapiens) (UniProt P01730); experiment: Compound was tested for binding of the mAb (leu3a) to the CD4 receptor at 0.13 uM
Summary of the method: (§2)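 The assay measured Leu3a monoclonal antibody binding to cell-surface CD4 at each listed concentration. Read-out was % positive cells and % inhibition relative to controls, including an isotype mAb.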

[8] = target: T-cell surface glycoprotein CD4 (Homo sapiens) (UniProt P01730); experiment: Compound was tested for binding of the mAb (leu3a) to the CD4 receptor at 0.15 uM; summary of the method: as §2
[9] = target: T-cell surface glycoprotein CD4 (Homo sapiens) (UniProt P01730); experiment: Compound was tested for binding of the mAb (leu3a) to the CD4 receptor at 0.65 uM; summary of the method: as §2
[10] = target: T-cell surface glycoprotein CD4 (Homo sapiens) (UniProt P01730); experiment: Compound was tested for binding of the mAb (leu3a) to the CD4 receptor at 0.73 uM; summary of the method: as §2
[11] = target: T-cell surface glycoprotein CD4 (Homo sapiens) (UniProt P01730); experiment: Compound was tested for binding of the mAb (leu3a) to the CD4 receptor at 16 uM; summary of the method: as §2
[12] = target: T-cell surface glycoprotein CD4 (Homo sapiens) (UniProt P01730); experiment: Compound was tested for binding of the mAb (leu3a) to the CD4 receptor at 18 uM; summary of the method: as §2
[13] = target: T-cell surface glycoprotein CD4 (Homo sapiens) (UniProt P01730); experiment: Compound was tested for binding of the mAb (leu3a) to the CD4 receptor at 3.2 uM; summary of the method: as §2
[14] = target: T-cell surface glycoprotein CD4 (Homo sapiens) (UniProt P01730); experiment: Compound was tested for binding of the mAb (leu3a) to the CD4 receptor at 3.7 uM; summary of the method: as §2
[15] = target: T-cell surface glycoprotein CD4 (Homo sapiens) (UniProt P01730); experiment: Compound was tested for binding of the mAb (leu3a) to the CD4 receptor at 81 uM; summary of the method: as §2
[16] = target: T-cell surface glycoprotein CD4 (Homo sapiens) (UniProt P01730); experiment: Compound was tested for binding of the mAb (leu3a) to the CD4 receptor at 92 uM; summary of the method: as §2
[17] = target: C-X-C chemokine receptor type 4 (Homo sapiens) (UniProt P61073); experiment: Compound was tested for binding of the mAb (12G5) to the CXCR4 receptor at 18 uM
[18] = target: C-X-C chemokine receptor type 4 (Homo sapiens) (UniProt P61073); experiment: Compound was tested for binding of the mAb (12G5) to the CXCR4 receptor at 92 uM
[19] = target: C-X-C chemokine receptor type 4 (Homo sapiens) (UniProt P61073); experiment: Compound was tested for binding of the mAb (12G5) to the Chemokine receptor type 4at 3.2 uM
[20] = target: C-X-C chemokine receptor type 4 (Homo sapiens) (UniProt P61073); experiment: Compound was tested for binding of the mAb (12G5) to the Chemokine receptor type 4 at 16 uM
[21] = target: C-X-C chemokine receptor type 4 (Homo sapiens) (UniProt P61073); experiment: Compound was tested for binding of the mAb (12G5) to the Chemokine receptor type 4 at 18 uM
[22] = target: C-X-C chemokine receptor type 4 (Homo sapiens) (UniProt P61073); experiment: Compound was tested for binding of the mAb (12G5) to the Chemokine receptor type 4 at 81 uM
[23] = target: C-X-C chemokine receptor type 4 (Homo sapiens) (UniProt P61073); experiment: Compound was tested for binding of the mAb (12G5) to the Chemokine receptor type 4 at 3.7 uM
[24] = target: C-X-C chemokine receptor type 4 (Homo sapiens) (UniProt P61073); experiment: Compound was tested for binding of the mAb (12G5) to the Chemokine receptor type 4 at 3.2 uM
[25] = target: C-X-C chemokine receptor type 4 (Homo sapiens) (UniProt P61073); experiment: Compound was tested for binding of the mAb (12G5) to the Chemokine receptor type 4 at 0.15 uM
[26] = target: C-X-C chemokine receptor type 4 (Homo sapiens) (UniProt P61073); experiment: Compound was tested for binding of the mAb (12G5) to the Chemokine receptor type 4 at 0.73 uM
[27] = target: C-X-C chemokine receptor type 4 (Homo sapiens) (UniProt P61073); experiment: Compound was tested for binding of the mAb (12G5) to the Chemokine receptor type 4 at 0.65 uM
[28] = target: C-X-C chemokine receptor type 4 (Homo sapiens) (UniProt P61073); experiment: Compound was tested for binding of the mAb (12G5) to the Chemokine receptor type 4 at 0.13 uM
[29] = target: C-X-C chemokine receptor type 4 (Homo sapiens) (UniProt P61073); experiment: Compound was tested for binding of the mAb (12G5) to the CChemokine receptor type 4 at 0.73 uM

C-X-C chemokine receptor type 4 (Homo sapiens), sequence (P61073 whole entry, looked up): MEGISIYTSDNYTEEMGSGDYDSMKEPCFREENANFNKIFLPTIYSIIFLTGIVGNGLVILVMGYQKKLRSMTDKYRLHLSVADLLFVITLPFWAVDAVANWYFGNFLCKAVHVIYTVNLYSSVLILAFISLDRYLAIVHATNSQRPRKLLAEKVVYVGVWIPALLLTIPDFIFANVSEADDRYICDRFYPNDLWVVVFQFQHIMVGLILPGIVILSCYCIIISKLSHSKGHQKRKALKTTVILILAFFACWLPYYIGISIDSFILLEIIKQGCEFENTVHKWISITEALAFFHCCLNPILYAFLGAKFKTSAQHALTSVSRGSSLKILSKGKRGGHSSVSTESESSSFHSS

SMILES: CC(C)CCCC(C)[C@H]1CC[C@H]2[C@@H]3CCC4C[C@@H](CCC=C(c5cc(Cl)c(OCc6ccccc6C(=O)[O-])c(C(=O)[O-])c5)c5cc(Cl)c(OCc6ccccc6C(=O)[O-])c(C(=O)[O-])c5)CC[C@]4(C)[C@H]3CC[C@]12C.[Na+].[Na+].[Na+].[Na+] (stereo not given in full)
Cytotoxicity [1]: >316 µM
EC50 ([2]; cem-ss): 17.9 µM
Cytotoxicity [3]: 52 µM
EC50 ([4]; mt4): 22.1 µM
EC50 ([5]; mt4): > 52 µM

EC50 [6]: Not Active
SMILES: CC(C)CCCC(C)[C@H]1CC[C@H]2[C@@H]3CCC4C[C@@H](CCC=C(c5cc(Cl)c(OCc6ccc([N+](=O)[O-])cc6)c(C(=O)O)c5)c5cc(Cl)c(OCc6ccc([N+](=O)[O-])cc6)c(C(=O)O)c5)CC[C@]4(C)[C@H]3CC[C@]12C (stereo not given in full)
Cytotoxicity [1]: >316 µM
Cytotoxicity [3]: 83 µM
EC50 ([4]; Homo sapiens, MT4): > 83 µM
EC50 ([5]; mt4): > 83 µM

SMILES: CC(C)CCCC(C)[C@H]1CC[C@H]2[C@@H]3CCC4C[C@@H](CCC=C(c5cc(Cl)c(OCc6ccc(C(=O)O)cc6)c(C(=O)O)c5)c5cc(Cl)c(OCc6ccc(C(=O)O)cc6)c(C(=O)O)c5)CC[C@]4(C)[C@H]3CC[C@]12C (stereo not given in full)
Positive cells [7]: 99.8%
inhibition [7]: 0%
Positive cells [8]: 99.9%
inhibition [8]: 0%
Positive cells [9]: 99.9%
inhibition [9]: 0%
Positive cells [10]: 99.1%
inhibition [10]: 4%
Positive cells [11]: 2.1%
inhibition [11]: 100%
Positive cells [12]: 1.2%
inhibition [12]: 100%
Positive cells [13]: 3.2%
inhibition [13]: 99%
Positive cells [14]: 7.8%
inhibition [14]: 94%
Positive cells [15]: 1.2%
inhibition [15]: 100%
Positive cells [16]: 1.4%
inhibition [16]: 100%
inhibition [17]: 0%
Positive cells [18]: 99.8%
inhibition [18]: 0%
inhibition [19]: 0%
Positive cells [20]: 99.9%
inhibition [20]: 0%
Positive cells [21]: 99.9%
Positive cells [22]: 99.8%
inhibition [22]: 0%
Positive cells [23]: 99.4%
inhibition [23]: 0%
Positive cells [24]: 99.8%
inhibition [25]: 0%
inhibition [26]: 0%
Positive cells [27]: 99.2%
inhibition [27]: 0%
Positive cells [28]: 99.1%
inhibition [28]: 0%
Positive cells [29]: 99.3%

SMILES: CC(C)CCCC(C)[C@H]1CC[C@H]2[C@@H]3CCC4C[C@@H](CCC=C(c5cc(Cl)c(OCc6cccc([N+](=O)[O-])c6)c(C(=O)O)c5)c5cc(Cl)c(OCc6cccc([N+](=O)[O-])c6)c(C(=O)O)c5)CC[C@]4(C)[C@H]3CC[C@]12C (stereo not given in full)
Cytotoxicity [1]: 16 µM
EC50 [6]: Not Active
Cytotoxicity [3]: 97 µM
EC50 ([4]; mt4): > 125 µM
EC50 ([5]; mt4): > 125 µM

EC50 ([2]; Homo sapiens, CEM-SS): 78.2 µM
SMILES: CC(C)CCCC(C)[C@H]1CC[C@H]2[C@@H]3CCC4C[C@@H](CCC=C(c5cc(Cl)c(OCc6ccc([N+](=O)[O-])cc6)c(C(=O)[O-])c5)c5cc(Cl)c(OCc6ccc([N+](=O)[O-])cc6)c(C(=O)[O-])c5)CC[C@]4(C)[C@H]3CC[C@]12C.[Na+].[Na+] (stereo not given in full)
Cytotoxicity [1]: >316 µM
Cytotoxicity [3]: >125 µM
EC50 ([4]; mt4): 80 µM
EC50 ([5]; mt4): 33 µM

SMILES: CC(C)CCCC(C)[C@H]1CC[C@H]2[C@@H]3CCC4C[C@@H](CCC=C(c5cc(Cl)c(OCc6cccc(C(=O)O)c6)c(C(=O)O)c5)c5cc(Cl)c(OCc6cccc(C(=O)O)c6)c(C(=O)O)c5)CC[C@]4(C)[C@H]3CC[C@]12C (stereo not given in full)
Cytotoxicity [1]: >316 µM
EC50 ([2]; Homo sapiens, CEM-SS): 5.7 µM
Cytotoxicity [3]: 29 µM
EC50 ([4]; Homo sapiens, MT4): 2.2 µM
EC50 ([5]; Homo sapiens, MT4): > 29 µM

EC50 ([2]; Homo sapiens, CEM-SS): 12.2 µM
SMILES: CC(C)CCCC(C)[C@H]1CC[C@H]2[C@@H]3CCC4C[C@@H](CCC=C(c5cc(Cl)c(OCc6ccccc6[N+](=O)[O-])c(C(=O)[O-])c5)c5cc(Cl)c(OCc6ccccc6[N+](=O)[O-])c(C(=O)[O-])c5)CC[C@]4(C)[C@H]3CC[C@]12C.[Na+].[Na+] (stereo not given in full)
Cytotoxicity [1]: >316 µM
Cytotoxicity [3]: 99 µM
EC50 ([4]; Homo sapiens, MT4): > 125 µM
EC50 ([5]; Homo sapiens, MT4): > 125 µM

SMILES: CC(C)CCCC(C)[C@H]1CC[C@H]2[C@@H]3CCC4C[C@@H](CCC=C(c5cc(Cl)c(OCc6cccc([N+](=O)[O-])c6)c(C(=O)[O-])c5)c5cc(Cl)c(OCc6cccc([N+](=O)[O-])c6)c(C(=O)[O-])c5)CC[C@]4(C)[C@H]3CC[C@]12C.[Na+].[Na+] (stereo not given in full)
Cytotoxicity [1]: >316 µM
EC50 ([2]; Homo sapiens, CEM-SS): 21.5 µM
Cytotoxicity [3]: >125 µM
EC50 ([4]; mt4): 48 µM
EC50 ([5]; mt4): 29 µM

SMILES: CC(C)CCCC(C)[C@H]1CC[C@H]2[C@@H]3CCC4C[C@@H](CCC=C(c5cc(Cl)c(OCc6ccccc6C(=O)O)c(C(=O)O)c5)c5cc(Cl)c(OCc6ccccc6C(=O)O)c(C(=O)O)c5)CC[C@]4(C)[C@H]3CC[C@]12C (stereo not given in full)
Cytotoxicity [1]: >316 µM
Cytotoxicity [3]: 37 µM
EC50 ([4]; Homo sapiens, MT4): > 37 µM
EC50 ([5]; Homo sapiens, MT4): > 37 µM

SMILES: CC(C)CCCC(C)[C@H]1CC[C@H]2[C@@H]3CCC4C[C@@H](CCC=C(c5cc(Cl)c(O)c(C(=O)O)c5)c5cc(Cl)c(O)c(C(=O)O)c5)CC[C@]4(C)[C@H]3CC[C@]12C (stereo not given in full)
Cytotoxicity [1]: >200 µM
Cytotoxicity [3]: >125 µM
EC50 ([4]; Homo sapiens, MT4): 3 µM
EC50 ([5]; Homo sapiens, MT4): 4 µM

SMILES: CC(C)CCCC(C)[C@H]1CC[C@H]2[C@@H]3CCC4C[C@@H](CCC=C(c5cc(Cl)c(OCc6cccc(C(=O)[O-])c6)c(C(=O)[O-])c5)c5cc(Cl)c(OCc6cccc(C(=O)[O-])c6)c(C(=O)[O-])c5)CC[C@]4(C)[C@H]3CC[C@]12C.[Na+].[Na+].[Na+].[Na+] (stereo not given in full)
Cytotoxicity [1]: >316 µM
EC50 ([2]; cem-ss): 7.6 µM
Cytotoxicity [3]: 35 µM
EC50 ([4]; mt4): 2.4 µM
EC50 ([5]; mt4): > 35 µM

EC50 [6]: Not Active
SMILES: CC(C)CCCC(C)[C@H]1CC[C@H]2[C@@H]3CCC4C[C@@H](CCC=C(c5cc(Cl)c(OCc6ccccc6[N+](=O)[O-])c(C(=O)O)c5)c5cc(Cl)c(OCc6ccccc6[N+](=O)[O-])c(C(=O)O)c5)CC[C@]4(C)[C@H]3CC[C@]12C (stereo not given in full)
Cytotoxicity [1]: 66 µM
Cytotoxicity [3]: 108 µM
